Experimental data taken from ChEMBL document CHEMBL2331076, “Pyridone alkaloids from a marine-derived fungus, Stagonosporopsis cucurbitacearum, and their activities against azole-resistant Candida albicans” (2013).
Values after ≈ are worked out from the molar mass of the structure shown.

Key:
Format in all cases: functional
Candida albicans [1] = assay: Antifungal activity against azole-sensitive Candida albicans J1-97 by CLSI M27-A2 microdilution method
Outline: (§1)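 Broth microdilution per CLSI M27-A2, run in triplicate. Panel: azole-resistant C. albicans J2-36 (resistant to fluconazole, itraconazole, voriconazole), azole-sensitive C. albicans J1-97, C. glabrata J-92, Cryptococcus neoformans MPU-B. Quality control was run on each testing day with reference strains, including C. albicans ATCC 90028.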

Candida albicans [2] = assay: Antifungal activity against azole-resistant Candida albicans J2-36 by CLSI M27-A2 microdilution method
Cryptococcus neoformans = assay: Antifungal activity against Cryptococcus neoformans MPU-B by CLSI M27-A2 microdilution method; outline: as §1
Nakaseomyces glabratus = assay: Antifungal activity against Candida glabrata J 92 by CLSI M27-A2 microdilution method; outline: as §1

In the case of `C[C@@H]1CC[C@H]2[C@H](C(=O)c3c(O)c([C@]4(O)CCC(=O)[C@@H]5O[C@@H]54)cn(O)c3=O)[C@H](C)C=C[C@@H]2C1` [DIDYMELLAMIDE A], the MIC (Candida albicans [1]) is reported as 3.1 µg/mL (≈ 6.99 µM), the MIC (Candida albicans [2]) is reported as 3.1 µg/mL (≈ 6.99 µM) and the MIC (Cryptococcus neoformans) is reported as 1.6 µg/mL (≈ 3.61 µM). The MIC (Nakaseomyces glabratus) was 3.1 µg/mL (≈ 6.99 µM).

Work on `C[C@@H]1CC[C@H]2[C@H](C(=O)c3c(O)c(-c4ccc(O)cc4)c[nH]c3=O)[C@H](C)C=C[C@@H]2C1` [DIDYMELLAMIDE B] yielded an MIC (Candida albicans [1]) greater than 25 µg/mL, an MIC (Candida albicans [2]) greater than 25 µg/mL and an MIC (Cryptococcus neoformans) of 6.3 µg/mL (≈ 16 µM). It also gave an MIC (Nakaseomyces glabratus) greater than 25 µg/mL.

For `C[C@@H]1CC[C@H]2[C@H](C(=O)c3c(O)c(C4(O)C=CC(=O)CC4)c[nH]c3=O)[C@H](C)C=C[C@@H]2C1` (stereo partly specified) [DIDYMELLAMIDE C], the MIC (Candida albicans [1]) was greater than 25 µg/mL, the MIC (Candida albicans [2]) was greater than 25 µg/mL and the MIC (Cryptococcus neoformans) was greater than 25 µg/mL. It also gave an MIC (Nakaseomyces glabratus) greater than 25 µg/mL.

Molecule `C[C@@H]1CC[C@H]2[C@H](C(=O)c3c(O)c(C4(O)CCC(=O)CC4O)c[nH]c3=O)[C@H](C)C=C[C@@H]2C1` (stereo partly specified) [DIDYMELLAMIDE D] has an MIC (Candida albicans [1]) greater than 25 µg/mL, an MIC (Candida albicans [2]) greater than 25 µg/mL and an MIC (Cryptococcus neoformans) greater than 25 µg/mL. The MIC (Nakaseomyces glabratus) was greater than 25 µg/mL.
